The target of series [1] is Tumour suppressor p53/oncoprotein Mdm2 (Homo sapiens, UniProt Q00987). Nature of the series: Inhibition of MDM2/p53 interaction (unknown origin) using biotinylated MDM2 and Cy5-p53 (18 to 26 amino acids) by TR-FRET assay. The class given is protein assay. (Time-resolved FRET reads energy transfer from a long-lived donor to a nearby acceptor.)
The subject of the next series is SJSA-1. The experiment in a line: Inhibition of cell proliferation of human SJSA1 cells.
Series [2] concerns the target Voltage-gated inwardly rectifying potassium channel KCNH2 (Homo sapiens, UniProt Q12809). Nature of the series: Inhibition of human ERG by radioligand binding assay.
Series [3] deals with T1, Cytochrome P450 3A4 (Homo sapiens, UniProt P08684). The experiment in a line: Time dependent inhibition of CYP3A4 in human liver microsomes. The class given is ADME. (Microsomes from liver hold many membrane-bound enzymes, among them those of drug oxidation.)
T1 sequence (P08684 whole entry): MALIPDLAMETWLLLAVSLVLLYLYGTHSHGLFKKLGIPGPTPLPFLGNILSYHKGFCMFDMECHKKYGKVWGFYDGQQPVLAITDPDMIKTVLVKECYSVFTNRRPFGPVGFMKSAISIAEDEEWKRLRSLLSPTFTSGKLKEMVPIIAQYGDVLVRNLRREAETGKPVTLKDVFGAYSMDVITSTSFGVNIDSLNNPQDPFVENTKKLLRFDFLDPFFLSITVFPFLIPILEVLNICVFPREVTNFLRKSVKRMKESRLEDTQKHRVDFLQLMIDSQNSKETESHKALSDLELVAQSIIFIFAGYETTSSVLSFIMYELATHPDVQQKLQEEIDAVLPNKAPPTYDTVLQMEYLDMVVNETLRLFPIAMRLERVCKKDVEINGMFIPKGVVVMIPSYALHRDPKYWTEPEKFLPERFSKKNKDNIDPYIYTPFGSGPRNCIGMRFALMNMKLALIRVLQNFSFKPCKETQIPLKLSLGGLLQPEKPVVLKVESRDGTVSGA
Series [4] is described as follows: Octanol water partition coefficient, logP of the compound. In kind it is physicochemical.
Series [5] is described as follows: Intrinsic clearance in monkey liver microsomes. The class given is ADME, Macaca mulatta. The following applies: rhesus monkey, read-out: CLH.
A short description of series [6]: Intrinsic clearance in human liver microsomes. In kind it is ADME. The following applies: read-out: CLH.
Series [7] is described as follows: Terminal half life in Sprague-Dawley rat at 1 mg/kg, iv. The following applies: Sprague-Dawley, in vivo, read-out: beta t1/2 (converted). In kind it is ADME, organism-based. In a few lines:
(§1)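 Sprague-Dawley rats. IV dose given as a solution in NMP:PEG200 (10:90); 3 mg/kg PO given as a suspension in CMC:water:Tween (0.5:99:0.5). AUC and Cmax dose-normalized to 1 mg/kg. Mean ± SD from four rats.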

Series [8] is described as follows: Volume of distribution at steady state in Sprague-Dawley rat at 1 mg/kg, iv. The following applies: Sprague-Dawley, in vivo, read-out: Vdss. In kind it is ADME, organism-based.
The test system of series [9] is Rattus norvegicus. Nature of the series: AUC in Sprague-Dawley rat at 1 mg/kg, iv. The following applies: in vivo. In kind it is ADME, organism-based. An outline of the steps: as §1
Series [10] deals with Rattus norvegicus. The experiment in a line: AUC in Sprague-Dawley rat at 3 mg/kg, po. The class given is ADME, organism-based. The following applies: in vivo. In a few lines: as §1
Series [11] in a line: Cmax in Sprague-Dawley rat at 3 mg/kg, po. The class given is ADME, organism-based. Details: dose 3 mg/kg, route oral. The conditions noted are these: in vivo. An outline of the steps:
as §1

The subject of series [12] is Rattus norvegicus. Nature of the series: Oral bioavailability in Sprague-Dawley rat at 3 mg/kg. The conditions noted are these: in vivo. The class given is ADME, organism-based. In a few lines: as §1
Series [13] in a line: Protein binding in Sprague-Dawley rat plasma by equilibrium dialysis method. In kind it is ADME, cell-free. The following applies: read-out: PPB. An outline of the steps:
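Rat plasma protein binding by rapid equilibrium dialysis (RED) in 100% plasma.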
(In general: In equilibrium dialysis free small molecules cross a membrane that holds back macromolecules.)

Series [14] is described as follows: Equilibrium solubility in pH 6.8 buffer solution. In kind it is physicochemical. In a few lines:
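High-throughput equilibrium solubility assay at pH 6.8.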

The nature of series [15]: Intrinsic clearance in rat liver microsomes. The following applies: read-out: CLH. The class given is ADME.
The nature of series [16]: Half life in rat liver microsomes. In kind it is ADME.
Series [17] has as its target T1, Cytochrome P450 3A4. The experiment in a line: Time dependent inhibition of CYP3A4 (unknown origin). The class given is ADME.
Series [18] is described as follows: Permeability in human Caco2 cells assessed as drug recovery during apical to basolateral transport. In kind it is ADME, cell-based. The following applies: Caco-2, read-out: Drug recovery.
A short description of series [19]: Permeability from apical to basolateral side in human Caco2 cells. The class given is ADME, cell-based. The conditions noted are these: Caco-2.
Series [20] is described as follows: Permeability from basolateral to apical side in human Caco2 cells. The class given is ADME, cell-based. The following applies: Caco-2.
A short description of series [21]: Clearance in Sprague-Dawley rat at 1 mg/kg, iv. The class given is ADME, organism-based. The following applies: in vivo. An outline of the steps: as §1
Series [22] in a line: Tmax in Sprague-Dawley rat at 3 mg/kg, po. In kind it is ADME, organism-based. The conditions noted are these: in vivo.
Series [23] has as its target E3 ubiquitin-protein ligase Mdm2 (Canis lupus familiaris, UniProt P56950). Nature of the series: Inhibition of dog MDM2 by TR-FRET assay.
In series [24] the target is E3 ubiquitin-protein ligase Mdm2 (Mus musculus, UniProt P23804). The experiment in a line: Inhibition of mouse MDM2 by TR-FRET assay.
E3 ubiquitin-protein ligase Mdm2 (Mus musculus, UniProt P23804), sequence (P23804 whole entry): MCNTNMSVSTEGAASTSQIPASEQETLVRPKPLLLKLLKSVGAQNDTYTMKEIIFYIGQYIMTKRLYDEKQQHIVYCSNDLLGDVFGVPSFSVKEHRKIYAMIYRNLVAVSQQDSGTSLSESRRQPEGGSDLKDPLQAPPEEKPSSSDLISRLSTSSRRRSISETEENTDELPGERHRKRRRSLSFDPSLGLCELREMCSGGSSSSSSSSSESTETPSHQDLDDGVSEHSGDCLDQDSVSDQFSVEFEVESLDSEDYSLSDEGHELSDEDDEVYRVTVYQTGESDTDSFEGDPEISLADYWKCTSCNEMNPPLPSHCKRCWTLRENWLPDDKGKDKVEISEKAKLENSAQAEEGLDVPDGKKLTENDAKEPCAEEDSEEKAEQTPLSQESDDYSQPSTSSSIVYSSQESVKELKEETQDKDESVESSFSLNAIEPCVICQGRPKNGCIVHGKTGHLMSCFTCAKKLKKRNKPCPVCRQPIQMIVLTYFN
Series [25] can be described thus: Inhibition of rat MDM2 by TR-FRET assay.

We go through 17 molecules from ChEMBL document CHEMBL3600357 (J Med Chem, 2015).

A value given as a limit tells only on which side of the number the result lay.

Voltage-gated inwardly rectifying potassium channel KCNH2, sequence (Q12809 whole entry): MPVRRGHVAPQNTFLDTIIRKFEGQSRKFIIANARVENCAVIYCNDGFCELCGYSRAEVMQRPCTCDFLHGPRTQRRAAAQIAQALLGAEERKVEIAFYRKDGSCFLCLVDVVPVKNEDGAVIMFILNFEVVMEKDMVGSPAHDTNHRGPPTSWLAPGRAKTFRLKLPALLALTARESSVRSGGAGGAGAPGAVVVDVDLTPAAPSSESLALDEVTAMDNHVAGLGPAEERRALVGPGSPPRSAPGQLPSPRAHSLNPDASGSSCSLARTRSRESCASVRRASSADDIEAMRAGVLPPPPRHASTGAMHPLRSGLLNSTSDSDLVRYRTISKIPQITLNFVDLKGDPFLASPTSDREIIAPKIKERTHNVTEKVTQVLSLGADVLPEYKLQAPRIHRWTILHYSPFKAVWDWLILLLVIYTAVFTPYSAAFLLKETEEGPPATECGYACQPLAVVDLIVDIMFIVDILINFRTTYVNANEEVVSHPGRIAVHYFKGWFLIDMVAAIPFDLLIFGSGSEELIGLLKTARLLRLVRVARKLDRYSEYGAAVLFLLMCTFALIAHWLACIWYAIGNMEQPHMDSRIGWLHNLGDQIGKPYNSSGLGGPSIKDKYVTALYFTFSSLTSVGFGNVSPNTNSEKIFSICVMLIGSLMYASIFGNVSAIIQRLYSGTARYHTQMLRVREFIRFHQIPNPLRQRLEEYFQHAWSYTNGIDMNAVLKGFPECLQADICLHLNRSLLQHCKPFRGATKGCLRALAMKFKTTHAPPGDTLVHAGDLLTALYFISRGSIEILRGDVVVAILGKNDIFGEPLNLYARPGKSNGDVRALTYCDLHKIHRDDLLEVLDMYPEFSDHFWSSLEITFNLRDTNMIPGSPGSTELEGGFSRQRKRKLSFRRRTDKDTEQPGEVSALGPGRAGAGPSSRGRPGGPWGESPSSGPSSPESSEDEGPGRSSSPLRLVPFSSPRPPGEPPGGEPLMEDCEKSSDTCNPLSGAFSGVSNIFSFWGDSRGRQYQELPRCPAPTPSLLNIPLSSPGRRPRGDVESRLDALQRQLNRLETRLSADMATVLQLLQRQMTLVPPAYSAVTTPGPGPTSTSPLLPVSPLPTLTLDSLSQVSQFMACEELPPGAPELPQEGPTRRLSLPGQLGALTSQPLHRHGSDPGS
Tumour suppressor p53/oncoprotein Mdm2, sequence (P04637 whole entry, the tested form may be a part): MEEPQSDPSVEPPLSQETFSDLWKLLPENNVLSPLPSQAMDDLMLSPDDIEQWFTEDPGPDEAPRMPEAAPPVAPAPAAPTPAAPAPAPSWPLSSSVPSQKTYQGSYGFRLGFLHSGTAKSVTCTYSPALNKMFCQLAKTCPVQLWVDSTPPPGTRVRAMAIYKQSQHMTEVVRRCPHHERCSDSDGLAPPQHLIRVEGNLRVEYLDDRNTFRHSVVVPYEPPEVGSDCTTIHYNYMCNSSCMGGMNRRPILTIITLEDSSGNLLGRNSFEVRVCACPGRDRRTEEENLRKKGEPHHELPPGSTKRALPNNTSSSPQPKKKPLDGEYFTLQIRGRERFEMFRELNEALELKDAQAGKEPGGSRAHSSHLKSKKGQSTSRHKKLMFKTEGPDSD
Tumour suppressor p53/oncoprotein Mdm2, sequence (Q00987 whole entry, the tested form may be a part): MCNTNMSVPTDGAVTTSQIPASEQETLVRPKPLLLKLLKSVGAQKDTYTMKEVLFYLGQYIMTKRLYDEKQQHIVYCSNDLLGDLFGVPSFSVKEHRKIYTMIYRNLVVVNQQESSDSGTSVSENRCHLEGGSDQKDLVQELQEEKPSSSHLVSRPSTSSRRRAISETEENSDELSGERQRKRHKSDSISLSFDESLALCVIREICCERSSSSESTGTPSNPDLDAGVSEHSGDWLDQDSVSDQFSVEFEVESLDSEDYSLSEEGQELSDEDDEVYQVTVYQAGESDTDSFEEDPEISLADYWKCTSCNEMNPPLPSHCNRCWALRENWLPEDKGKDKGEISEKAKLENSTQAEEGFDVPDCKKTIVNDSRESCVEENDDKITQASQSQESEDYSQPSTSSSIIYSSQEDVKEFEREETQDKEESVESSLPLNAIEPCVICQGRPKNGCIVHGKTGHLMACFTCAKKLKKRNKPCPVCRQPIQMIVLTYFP
E3 ubiquitin-protein ligase Mdm2 (Canis lupus familiaris, UniProt P56950), sequence (P56950 whole entry): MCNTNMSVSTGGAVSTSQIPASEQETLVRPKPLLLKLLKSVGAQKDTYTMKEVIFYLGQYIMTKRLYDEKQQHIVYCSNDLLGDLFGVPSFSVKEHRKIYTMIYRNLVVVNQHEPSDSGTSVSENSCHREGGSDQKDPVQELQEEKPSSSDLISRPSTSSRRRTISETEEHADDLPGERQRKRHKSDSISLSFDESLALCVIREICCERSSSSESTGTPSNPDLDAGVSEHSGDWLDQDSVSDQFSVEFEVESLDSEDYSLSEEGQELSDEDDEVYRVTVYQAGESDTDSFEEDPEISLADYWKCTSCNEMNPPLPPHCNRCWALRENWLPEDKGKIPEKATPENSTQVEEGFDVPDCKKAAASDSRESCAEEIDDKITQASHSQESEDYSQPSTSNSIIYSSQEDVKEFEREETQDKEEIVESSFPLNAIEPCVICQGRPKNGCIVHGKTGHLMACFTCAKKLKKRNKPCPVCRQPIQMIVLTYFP

Turning to `CCC(=O)N[C@H]1CC[C@H](CN(C)c2ccc(N3C(=O)Cc4cc(OC)c(O[C@H](C)CC)cc4[C@@H]3c3ccc(Cl)cc3)cc2)CC1`, the IC50 in series [1] is 20 nM; in series [2], greater than 30000 nM. The same molecule yielded a GI50 in the series with SJSA-1 of 4960 nM.
Molecule `CC[C@@H](C)Oc1cc2c(cc1OC)CC(=O)N(c1ccc(N(C)CC3CCNCC3)cc1)C2c1ccc(Cl)cc1` (stereo not given in full) registered a GI50 in the series with SJSA-1 of 1090 nM.
As for `COc1cc2c(cc1OC(C)C)[C@H](c1ccc(Cl)cc1)N(c1ccc(N(C)C[C@H]3CC[C@H](N4CCNC(=O)C4)CC3)cc1)C(=O)C2`, in the series on SJSA-1, the GI50 was 350 nM. Further, the IC50 stood at 16000 nM in [2] and 11300 nM at Cytochrome P450 3A4 [3]. In [4], this molecule yielded a logP of 5.3. The microsomal CLint stood at 79.7 µL/min/mg in series [5] and 3.4 µL/min/mg in [6]. Also, the half-life in series [7] was 9.3 h. In series [8], the Vd stood at 8 L/kg. The AUC with Rattus norvegicus [9] was 2.154 µM·h; with Rattus norvegicus [10], 1.018 µM·h. In addition, the highest level in series [11] (Cmax) was 74.6 nM. In the series with Rattus norvegicus [12], this molecule showed an F of 49%. In addition, in [13], the fraction unbound was less than 0.01.
On to `CC[C@@H](C)Oc1cc2c(cc1OC)CC(=O)N(c1ccc(N(C)C[C@H]3CC[C@H](N)CC3)cc1)C2c1ccc(Cl)cc1` (stereo not given in full), for which the 50% growth inhibitory concentration (GI50) in the series with SJSA-1 was determined as 2850 nM.
On Cytochrome P450 3A4 [3], `COc1cc2c(cc1OC(C)C)[C@H](c1ccc(Cl)cc1)N(c1cnc(N(C)C[C@H]3CC[C@H](N4CCN(C)C(=O)C4)CC3)cn1)C(=O)C2` had an IC50 greater than 20000 nM. For the same molecule, the logP in series [4] turned out to be 4.6. In addition, the microsomal CLint was 420 µL/min/mg in series [5] and 220 µL/min/mg in series [6].
Molecule `CC[C@@H](C)Oc1cc2c(cc1OC)CC(=O)N(c1ccc(N(C)C[C@H]3CC[C@H](N(C)C)CC3)cc1)[C@H]2c1ccc(Cl)cc1` gave a GI50 with SJSA-1 of 940 nM. In [14], this molecule had a thermodynamic solubility greater than 1000 µM. In addition, the microsomal CLint in series [15] was found to be 5.6 µL/min/mg. Further, the half-life in series [16] is 4.1 h; in [7] it was 19.1 h. The K on Cytochrome P450 3A4 [17] stood at 0.042 min⁻¹. The molecule also gave a 50% inhibitory concentration (IC50) in series [2] of 1300 nM. Further, in series [18], the recovery was less than 30%. Besides, the Papp A→B in [19] turned out to be 0.08 ×10⁻⁶ cm/s. The same molecule yielded a Papp B→A in [20] of 0.12 ×10⁻⁶ cm/s. The same molecule returned a clearance in series [21] of 15 mL/min/kg. Also, in series [8], the Vd came out at 23.9 L/kg. Besides, the AUC came to 1.574 µM·h in the series with Rattus norvegicus [9] and 0.297 µM·h in the series with Rattus norvegicus [10]. This molecule gave a Cmax in [11] of 17.6 nM. Moreover, the Tmax in [22] was determined as 7 h. In the series with Rattus norvegicus [12], this molecule gave an F of 18%. For the same molecule, in [13], the fraction unbound was less than 0.01.
`CC[C@@H](C)Oc1cc2c(cc1OC)CC(=O)N(c1ccc(N(C)Cc3ccncc3)cc1)C2c1ccc(Cl)cc1` (stereo not given in full) gave a GI50 in the series on SJSA-1 of 3860 nM.
Regarding `COc1ccc(C2=N[C@@H](c3ccc(Cl)cc3)[C@@H](c3ccc(Cl)cc3)N2C(=O)N2CCNC(=O)C2)c(OC(C)C)c1` [NUTLIN-3], the Ki is 10.5 nM in series [23], 19.9 nM in series [24] and 12.6 nM in [25].
Turning to `COc1cc2c(cc1OC(C)C)[C@H](c1ccc(Cl)cc1)N(c1ccc(N(C)C[C@H]3CC[C@H](N(C)C)CC3)nc1)C(=O)C2`, the IC50 in series [1] came out at 1.6 nM; against Cytochrome P450 3A4 [3], 5000 nM. Moreover, the logP in series [4] is greater than 6.3. Also, in [6], the microsomal CLint worked out at 78.3 µL/min/mg.
With `COc1cc2c(cc1OC(C)C)[C@H](c1ccc(Cl)cc1)N(c1ccc(N(C)C[C@H]3CC[C@H](N(C)C)CC3)cc1)C(=O)C2`, it took 710 nM to inhibit growth with SJSA-1 by half (GI50). Also, the IC50 at Cytochrome P450 3A4 [3] came out at 9400 nM. This molecule also came in with a lipophilicity (logP) in series [4] greater than 4.2. Moreover, in series [6], the microsomal CLint was 4.6 µL/min/mg.
In the case of `CC[C@@H](C)Oc1cc2c(cc1OC)CC(=O)N(c1ccc(N(C)Cc3ccncc3)cc1)[C@@H]2c1ccc(Cl)cc1`, the GI50 in the series on SJSA-1 came out at 29600 nM.
Take `CC[C@@H](C)Oc1cc2c(cc1OC)CC(=O)N(c1ccc(N(C)C[C@H]3CC[C@H](N(C)C)CC3)cc1)C2c1ccc(Cl)cc1` (stereo not given in full): the GI50 in the series with SJSA-1 was 1130 nM.
As to `COc1cc2c(cc1OC(C)C)[C@H](c1ccc(Cl)cc1)N(c1ccc(N(C)C[C@H]3CC[C@H](N4CCN(C)C(=O)C4)CC3)cn1)C(=O)C2`, the IC50 against Cytochrome P450 3A4 [3] is greater than 20000 nM. In series [4], this molecule gave a logP of 4.6. Also, the microsomal CLint in series [5] came out at 355 µL/min/mg; in series [6], 156 µL/min/mg.
For `COc1cc2c(cc1OC(C)C)[C@H](c1ccc(Cl)cc1)N(c1ccc(N(C)C[C@H]3CC[C@H](N4CC(=O)N(C)C4)CC3)nc1)C(=O)C2`, the values for the IC50 (in series [1]; against Cytochrome P450 3A4 [3]) were 11.4 nM and 13200 nM, respectively. The same molecule gave a logP in series [4] of 4.4. In addition, the values for the microsomal CLint in series [5] and in [6] were 224 µL/min/mg and 157 µL/min/mg, respectively.
Regarding `CC[C@@H](C)Oc1cc2c(cc1OC)CC(=O)N(c1ccc(N(C)Cc3ccncc3)cc1)[C@H]2c1ccc(Cl)cc1`, the GI50 in the series on SJSA-1 was 1210 nM.
In the case of `COc1cc2c(cc1OC(C)C)[C@H](c1ccc(Cl)cc1)N(c1ccc(N(C)C[C@H]3CC[C@H](N4CCN(C)C(=O)C4)CC3)nc1)C(=O)C2`, the IC50 against Cytochrome P450 3A4 [3] was greater than 20000 nM. This molecule also came in with a logP in series [4] of 4.8. The microsomal CLint came to 279 µL/min/mg in [5] and 151 µL/min/mg in series [6].
On to `COc1cc2c(cc1OC(C)C)[C@H](c1ccc(Cl)cc1)N(c1ccc(N(C)C[C@H]3CC[C@H](N4CNC(=O)C4)CC3)cc1)C(=O)C2`, for which half-maximal inhibition in series [1] (IC50) required 1.7 nM. Besides, in the series with SJSA-1, halving of growth (GI50) required 600 nM.

Usually IC50 stands for the concentration at which inhibition is half-maximal. For orientation: GI50 means the concentration giving 50% growth inhibition. What is called logP is the decadic logarithm of the partition coefficient of the neutral form, usually between octanol and water. What is called AUC is the area under the concentration-time curve, a measure of exposure. Broadly, the Cmax is the highest concentration seen after dosing. As usually defined, the thermodynamic solubility is the concentration in solution at equilibrium with solid. A word on the Papp A→B: it is the apparent permeability from the apical to the basolateral side of a cell layer. One may read the Papp B→A as the apparent permeability from the basolateral to the apical side of a cell layer. In general, clearance refers to a measure of how efficiently the substance is removed, as volume per time. As a reminder, the Tmax is the time from dosing to the highest level. A word on the Ki: it is a dissociation constant, usually derived from enzyme kinetics or from competition with a known ligand.
